Measurements taken from publication PMC11613190 (iScience, 2024).
Each block holds one compound with its values, some of them ahead of it.

Columns and labels:
[1] = tested on: CF HBE cells cultured at ALI; assay: Total nitrate/nitrite release, fluorometric assay, CF HBE ALI cultures; type: cell-based, human; conditions: for Effect on AIP-1 stimulated nitrate release: inhibitor 10 μM with AIP-1 50 μM; for Effect on nitrate release evoked by C12: inhibitor 10 μM with C12 100 μM
Outline: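 Primary CF human bronchial epithelial cells, carrying scrambled shRNA or T2R14 knockdown, were seeded on collagen-coated Transwells at 500,000 cells/well and grown at air-liquid interface to day 30. The apical surface was exposed for 18 h to C12 (100 µM) or AIP-1 (50 µM), with or without gallein or U73122 (10 μM each). Apical secretions were mixed with reductase cofactor for 30 min at room temperature, then total nitrate/nitrite was read fluorometrically.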

[2] = target: T1, T2R14 (Homo sapiens, UniProt Q9NYV8); assay: Intracellular calcium mobilization in human bronchial epithelial; type: cell-based
T1 sequence (Q9NYV8 1-317): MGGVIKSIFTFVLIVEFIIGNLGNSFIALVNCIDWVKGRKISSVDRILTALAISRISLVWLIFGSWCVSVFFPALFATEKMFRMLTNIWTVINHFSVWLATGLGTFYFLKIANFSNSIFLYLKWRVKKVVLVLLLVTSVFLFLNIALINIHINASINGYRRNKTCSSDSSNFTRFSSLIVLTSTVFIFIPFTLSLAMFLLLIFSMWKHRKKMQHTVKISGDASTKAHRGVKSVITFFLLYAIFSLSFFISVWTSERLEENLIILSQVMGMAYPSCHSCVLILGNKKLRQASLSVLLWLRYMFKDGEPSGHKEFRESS

[3] = target: T1, T2R14; assay: Intracellular calcium mobilization in HEK293T cells overexpressing T2R14; type: cell-based; conditions: for Intracellular calcium mobilization: HEK293T cells overexpressing T2R14, concentration series
Outline: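 HEK293T cells overexpressing T2R14 were loaded for agonist-induced intracellular calcium mobilization. They were treated with increasing concentrations of the bacterial quorum-sensing molecule 3-oxo-C12-AHL (4.5–300 μM), tyrosol (15–1000 μM) or farnesol (7.5–500 μM).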

[4] = tested on: NuLi-1 and CuFi-1 cells; assay: cAMP response to CFTR corrector in airway epithelial cell lines; type: cell-based, human; conditions: 5 µM for 24 h
[5] = EC50, intracellular calcium mobilization, both BCF and BD cells

SMILES: O=C1OC2(c3ccccc31)c1ccc(O)c(O)c1Oc1c2ccc(O)c1O [Gallein]
Effect on AIP-1 stimulated nitrate release [1]: without altering the AIP-1 stimulated release significantly | Effect on nitrate release evoked by C12 [1]: reduced the nitrate release evoked by C12

EC50 ([2]; EC50, Ca2+ mobilization, all the cell types investigated (NuLi-1, CuFi-1, BD, BCF)): ~500 µM
SMILES: CN(C)CCOC(c1ccccc1)c1ccccc1 [DPH, diphenhydramine]

EC50 [2, 5]: ~100 µM
SMILES: OCCc1ccc(O)cc1 [tyrosol]
Intracellular calcium mobilization [3]: concentration dependent increase in intracellular calcium mobilization

SMILES: CCCCCCCCCC(=O)CC(=O)N[C@H]1CCOC1=O [C12, 3-oxo-12-AHL]
Total nitrate release vs untreated controls ([1]; apical exposure 18 h, C12 100 μM, AIP-1 50 μM): significant elevation of total nitrate release | Intracellular calcium mobilization [3]: concentration dependent increase in intracellular calcium mobilization | EC50 ([3]; read-out: EC50, intracellular calcium mobilization, HEK 293T cells overexpressing T2R14): ~60 µM | EC50 ([2]; read-out: EC50, intracellular calcium mobilization, both BCF and BD cells): ~100 µM

SMILES: Cc1ccc(NC(=O)C2(c3ccc4c(c3)OC(F)(F)O4)CC2)nc1-c1cccc(C(=O)O)c1 [VX-809, lumacaftor]
cAMP levels in response to forskolin ([4]; CuFi-1 cells): significant increase in cAMP levels | cAMP levels in response to forskolin ([4]; NuLi cells): No significant change

EC50 [2, 5]: ~120 µM
SMILES: CC(C)=CCC/C(C)=C/CC/C(C)=C/CO [farnesol]
Intracellular calcium mobilization [3]: concentration dependent increase in intracellular calcium mobilization

SMILES: COc1ccc2c(c1)CC[C@@H]1[C@@H]2CC[C@]2(C)[C@@H](NCCCCCCN3C(=O)C=CC3=O)CC[C@@H]12 [U73122]
Effect on AIP-1 stimulated nitrate release [1]: without altering the AIP-1 stimulated release significantly | Effect on nitrate release evoked by C12 [1]: reduced the nitrate release evoked by C12
